Measurements of several laboratories.
Lines come from different studies, so protocols differ.
Target: Serine/threonine-protein kinase WNK3 (WNK3, Homo sapiens, UniProt Q9BYP7)

Structure (SMILES) | assay | setting | quantity | value
COc1cc(Cl)c(C(=O)N[C@@H](CN[C@H]2CC[C@@H](N)CC2)Cc2ccc(C#N)cc2)cc1-c1ccc(CN[C@H](C)c2ccc(C)cc2)o1 | enzyme activity, inhibitor | 1 µM | remaining activity | 99%
CCCOc1ccc([C@H]2[C@H](C(=O)O)[C@@H](c3ccc4c(c3)OCO4)CN2CC(=O)Nc2c(CC)cccc2CC)cc1 | cell-free assay, competition with immobilised ligand | 1 µM | remaining binding | 90%
O=C1Nc2ccc(Cl)cc2C1=Cc1cc(Cl)c(O)c(Cl)c1 | cell-free assay | 0.5 µM | remaining signal | 90.7%
CCCOc1ccc(OC)c(F)c1C(=O)c1ccc(C(=O)N[C@@H]2CNC[C@H]2NC(=O)c2ccc3[nH]ncc3c2)cc1 | enzyme activity, inhibitor | 10 µM | remaining activity | 95%
CN1CC(Oc2cnc(C#N)cc2-c2ccn3nc(NC(=O)C4CC4)cc3c2)C1 | enzyme activity, inhibitor | 1 µM | inhibition | -5%
CC(C)(O)c1cncc(-c2nc3ccc(F)cc3n2C2CC2)c1 | cell-free assay, competition with immobilised ligand | 1 µM | remaining binding | 100%
CCCS(=O)(=O)Nc1ccc(F)c(C(=O)c2c[nH]c3ncc(-c4ccc(Cl)cc4)cc23)c1F | enzyme activity, inhibitor | 1 µM | inhibition | < 10%
CNC(=O)c1cc(Oc2ccc(NC(=O)Nc3ccc(Cl)c(C(F)(F)F)c3)cc2)ccn1 | enzyme activity, inhibitor | 0.3 µM | inhibition | -6%
CCN(CC)c1ccc(C2=NNC(=O)CC2C)cc1[N+](=O)[O-] (centres unmarked) | enzyme activity, inhibitor | 10 µM | remaining activity | 105%
Cc1ccc(Nc2nccc(N(C)c3ccc4c(C)n(C)nc4c3)n2)cc1S(N)(=O)=O | enzyme activity, inhibitor | 0.3 µM | inhibition | -4%
CC(C)(C)c1nc2c(s1)c1nc(N)ncc1c1ccc(NS(=O)(=O)c3c(F)cccc3F)c(F)c12 | enzyme activity, inhibitor, radiometric | 1 µM | remaining activity | 91%
CN(C)C(=O)Cn1cc(-c2nc([C@@](C)(c3ccc(-c4cnc(N)nc4)cc3)C3CC3)no2)cn1 | cell-free assay, competition with immobilised ligand | 1 µM | remaining binding | 76%
O=C(Nc1cnn(-c2csc(C(=O)NC3COC3)c2)c1)Nc1c(F)cccc1Cl | enzyme activity, inhibitor | 5 µM | remaining activity | 91.8%
Cc1cc(NC(=O)c2cccc(S(F)(F)(F)(F)F)c2)cc(-n2ccn3nc(-c4cccnc4)cc23)c1 | cell-free assay, competition with immobilised ligand | 1 µM | remaining binding | 100%
Nc1ncnc2occ(-c3ccc(NC(=O)Nc4cc(C(F)(F)F)ccc4F)cc3)c12 | cell-free assay, inhibitor | 20 µM | remaining signal | 58%
FC(F)(F)c1ccc2c(c1)nc(-c1cccnc1)n2C1CC1 | cell-free assay, competition with immobilised ligand | 1 µM | remaining binding | 100%
CCN(CC)CCNC(=O)c1c(C)[nH]c(/C=C2\C(=O)Nc3ccc(F)cc32)c1C | enzyme activity, inhibitor | 0.3 µM | inhibition | -4%
